From BindingDB's records for doi:10.1021/jm9704199 (Dupont Pharmaceuticals, 1998)

Target: Human immunodeficiency virus type 1 protease (Human immunodeficiency virus 1, UniProt Q72874)
Assay: Inhibition of HIV protease, measured by assaying the cleavage of a fluorescent peptide substrate using HPLC
Summary of the method: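 HIV-1 protease activity followed as cleavage of a fluorescent peptide substrate, with products resolved and quantified by HPLC; Ki values reported.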

| SMILES | Ki |
| --- | --- |
| CCCC(N=O)c1cccc(CN2C(=O)N(Cc3cccc(C(CCC)N=O)c3)[C@H](Cc3ccccc3)[C@H](O)[C@@H](O)[C@H]2Cc2ccccc2)c1 (some centres not stated) | 31 pM |
| CCC(N=O)c1cccc(CN2C(=O)N(Cc3cccc(C(CC)N=O)c3)[C@H](Cc3ccccc3)[C@H](O)[C@@H](O)[C@H]2Cc2ccccc2)c1 (stereo partly drawn) [(4R,5S,6S,7R)-4,7-dibenzyl-5,6-dihydroxy-1,3-bis({3-[1-(hydroxyimino)propyl]phenyl}methyl)-1,3-diazepan-2-one] | 31 pM |
